# Screens: PubChem BioAssay, several laboratories
# Most compounds without a hit are left out; they make up all but 4.9% or so of the library.
# CHT block: inhibitors of human choline transporter CHT. High affinity choline transporter 1 (Homo sapiens), Q9GZV3. B-score at 10 µM. CHT-expressing cells, membrane potential dye, choline response; stronger effect = lower value. 310,000 tested, 0.86% active;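 active = B-score over 3 SD under the library average, and starting fluorescence ratio not unusually high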;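 note: choline stimulus applied at its EC90 after an EC20 pre-addition; B-score computed on integrated fluorescence ratio after choline addition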
# Hep lipid drop: inhibitors of hepatocyte lipid droplet formation, primary screen, imaging, high-throughput imaging, BODIPY stain; AML12 mouse hepatocytes, oleate lipid droplets; inhibition, % at 6.5 µM; 240,000 tested, 0.4% active; AID 1656, 2009;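 active = lipid droplet intensity inhibited by at least 50%, with more than 500 cells counted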
#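 Material: mouse AML12 hepatocyte cell line, fixed after treatment; Timing: compound with oleate, overnight; Technique: high-content imaging of BODIPY-stained droplets and DAPI nuclei; Probe or stimulus: oleate, 100 µM final; Dosing: compound at 6.5 µM only.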
# CHT PAM: CHT positive allosteric modulators, primary screen, cell-based, membrane potential dye, choline EC20; High affinity choline transporter 1 (Homo sapiens), Q9GZV3; CHT-expressing cells; stronger effect = higher value; LV-AA mutant CHT in HEK293 cells; B-score at 10 µM; 310,000 tested, 0.49% active; AID 488977, 2010;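 active = initial fluorescence not abnormally high and integrated response B-score, plate-corrected, over 3 SD above library mean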
# PHOSPHO1 inh: PubChem AID 1565 | 290,000 tested, 1.1% active | Phosphoethanolamine/phosphocholine phosphatase (Homo sapiens), Q8TCT1 | recombinant PHOSPHO1, absorbance phosphatase assay | inhibition, % at 13.3 µM; in the data active = inhibition above about 60%
# Target sequence (Q8TCT1 whole entry, looked up): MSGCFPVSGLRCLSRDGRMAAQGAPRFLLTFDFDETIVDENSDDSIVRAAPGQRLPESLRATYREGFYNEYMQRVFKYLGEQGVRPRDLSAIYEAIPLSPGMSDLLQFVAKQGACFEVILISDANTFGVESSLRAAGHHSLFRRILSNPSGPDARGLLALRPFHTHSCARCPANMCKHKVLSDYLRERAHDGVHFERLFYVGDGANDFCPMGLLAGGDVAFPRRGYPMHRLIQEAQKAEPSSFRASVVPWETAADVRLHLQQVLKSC
# HSF1 inh: HSF1 inhibitors in luciferase reporter cells, primary screen, cell-based, NIH3T3, luminescence; NIH3T3-HGL HSE-luciferase, MG132-induced, luminescence 8 h; stronger effect = lower value; 300,000 tested, 0.77% active; activity change, negative = inhibition, % at 7.5 µM (by protocol);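 active = more than half of replicate wells show activity change below -50%, luminescence cut by over half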;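 note: luciferase reports HSF-1 transcriptional activity via heat shock element; 0% = median of DMSO wells and -100% = zero luminescence signal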
# HSF-1 act: HSF-1 activators, primary screen, NIH3T3-HGL cells, MG132 stress, luminescence, single point; NIH3T3-HGL HSF-1 luciferase reporter, 8 h; 100% = twice DMSO control signal; activation, % at 9 µM; 300,000 tested, 1.7% active;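 active = mean replicate activation of at least 50% with a set share of replicates each reaching 50%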;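 note: 0% = median of the neutral control wells and 100% = twice that signal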
# * = called active by the depositor; i = inactive; ? = inconclusive; nt = no result shown.
SMILES,CHT block,Hep lipid drop,CHT PAM,PHOSPHO1 inh,HSF1 inh,HSF-1 act
Cc1nnsc1S(=O)c1ccc(Cl)c(Cl)c1 (stereo not given),i,nt,i,27,-81*,-85
Cc1ccc(C)c(N(CC(=O)NN=C2CCN(C)CC2)S(=O)(=O)c2ccccc2)c1,i,-6,i,-4,-17,-5
Cc1ccc(-c2n[nH]c(=S)n2C)cc1,nt,nt,nt,94*,-7,-4
O=C(CSc1nccn1-c1ccc(Cl)cc1)Nc1ccc2c(c1)OCO2,i,nt,i,89*,nt,nt
COCCNC(=O)/C(C#N)=C/c1c(N2CCN(c3ccccc3)CC2)nc2c(C)cccn2c1=O,i,7,i,7,-9,3
Nc1c(C(=O)N2CCCCC2)sc(=S)n1-c1ccccc1,i,-1,i,86*,nt,nt
N#CC1=C(SCC(N)=O)NC2=C(C(=O)c3ccccc32)C1c1ccc(Cl)cc1 (stereo not given),i,nt,i,1,16,26
COc1ccc(-c2csc(NC(=O)c3ccc(C(C)(C)C)cc3)c2C(=O)O)cc1,i,nt,i,nt,-2,6
O=C(CNC(=O)c1ccc2c(c1)OCO2)N/N=C(Br)/C=C/c1ccccc1,i,-8,i,-12,34,66*
O=S(=O)(c1ccc(-n2cnnn2)cc1)N1CCNCC1,i,12,i,53,43,83*
CCOC(=O)c1nc(S(C)(=O)=O)ncc1N1CCOCC1,i,nt,i,14,-6,11
Cc1nn(C)c(=O)c(N)c1-c1cc(-c2ccc(Cl)c(Cl)c2)n[nH]1,i,-9,i,25,-1,21
NC(=O)c1ccc(NC(=O)CC23CC4CC(CC(Br)(C4)C2)C3)cc1,i,-7,i,7,36,76*
COC(=O)c1ccc(NC(=S)N2CCN(C(=O)c3ccco3)CC2)cc1,i,-8,i,-54,-25,-27
O=C(Nc1ccc2c(c1)OCCO2)N1CCN(c2ccc(F)cc2)CC1,i,-21,i,4,-58*,-60
CCCn1c(C)nc2c(c1=O)c1nc3ccccc3nc1n2CCC1=CCCCC1,i,nt,i,69*,24,?
CCOc1ccc(-c2nnc(SCC(=O)Nc3ccc4c(c3)c3ccccc3n4CC)n2N)cc1,i,nt,i,79*,-12,-16
O=c1c2ccccc2cnn1-c1ccc2ccccc2c1,i,-7,i,1,29,62*
O=C(O)C1C2C=CC(C2)C1C(=O)Nc1ccc2c(c1)OCCO2 (stereo not given),i,-3,i,-16,-57*,-58
CCCCNc1c([N+](=O)[O-])cc(C(=O)O)cc1[N+](=O)[O-],i,0,i,-2,3,9
c1ccc(Cn2nnnc2C(c2cccs2)N2CCc3ccccc3C2)cc1 (stereo not given),i,-30,i,32,135,177*
COc1cccc(/C=C2\Oc3cc(OC(=O)N4CCOCC4)ccc3C2=O)c1,i,33,i,28,11,8
c1ccn(-c2ccc(N3CCOCC3)cc2)c1,i,nt,i,-1,-62*,-68
Cc1ccc(C)c2[nH]c(=O)c(CN(Cc3cccs3)C(=S)NCc3ccco3)cc12,i,-8,i,-15,48,77*
CCOc1cc(N2CCOCC2)c(OCC)cc1NC(=O)CCS(=O)(=O)c1ccc(Cl)cc1,i,nt,i,27,58,75*
SMILES,CHT block,Hep lipid drop,CHT PAM,PHOSPHO1 inh,HSF1 inh,HSF-1 act
COc1ccc(CNC(=O)CN2C(=O)C(C)N(c3ccc(C)cc3)C2=O)cc1 (stereo not given),i,19,i,14,16,54*
COC(=O)c1ccccc1NC(=S)N(Cc1ccc2c(c1)OCO2)Cc1cc2ccc(OC)cc2[nH]c1=O,i,-2,i,6,50,90*
COc1ccc(/C=C(\C#N)C(=O)Nc2cccc(C)n2)cc1,i,1,i,15,52,71*
CCn1nc([N+](=O)[O-])c2c(-c3nc4ccccc4o3)c(N)n(CCCOC)c2c1=O,i,6,i,96*,1,5
COc1ccccc1N1C(=O)S/C(=C\c2cc(C)n(C)c2C)C1=O,i,19,i,43,10,54*
CS(=O)(=O)c1ccc(Cl)c(NC(=O)COC(=O)CNC(=O)c2cccs2)c1,i,nt,i,nt,0,-7
CCCC[n+]1ccn(-c2nc3ccccc3nc2[N-]S(=O)(=O)c2ccccc2)c1,i,8,i,-8,2,-5
CCN1C(=O)c2cccc3c(NC(=O)C(C)(C)C)ccc1c23,i,15,i,1,1,-6
Cc1cc(C)nc(NC(=O)/C=C/c2ccccc2Cl)c1,i,2,i,-26,36,84*
Cc1ccc(NCc2nnc(SCC(=O)O)n2-c2ccc(C)cc2)cc1,i,4,i,67*,-4,10
COc1ccc(NC(=S)N2CCC(N(C)CC3CCCO3)CC2)cc1Cl (stereo not given),i,4,i,-7,-3,9
Cc1cc(=O)[nH]c(-n2[nH]c3c(c2=O)CCCC3)n1,i,nt,i,30,4,5
Cc1cccc(C)c1NC(=O)c1nc(S(=O)(=O)Cc2ccccc2)ncc1Cl,i,-3,i,29,i,596*
C/C(=N\N(C)C)C1=C(O)c2ccccc2C1=O,i,14,i,5,1,2
CCOC(=O)c1cnc(Nc2ccccc2)nc1C(F)(F)F,i,0,i,18,6,25
CC(=O)Nc1cc2cc(NS(=O)(=O)c3ccc(Cl)cc3)ccc2oc1=O,i,-1,i,32,1,-6
COc1ccc2oc(=O)c(C(=O)N3CCN(C(=O)c4ccccc4)CC3)cc2c1,i,12,i,36,-2,7
COc1ccccc1C1(O)CCN(CC(=O)Nc2nc(-c3ccccc3)cs2)CC1,i,89*,i,32,-9,-14
Cc1ccc(-c2nnn(CC(=O)NC3CCCc4ccccc43)n2)cc1 (stereo not given),i,nt,i,62*,-5,20
CC(C)(C)NC(=O)COc1ccc(CNCCc2ccccc2)cc1,i,4,i,26,3,6
CSc1nc(N)c2c3c(sc2n1)CN(C)CC3,i,nt,7.7*,10,1,7
C=CCNc1ncnc2c1[nH]c1ccc(C)cc12,i,-12,i,6,19,62*
